Reference: ChEMBL document CHEMBL4118054, “Tamarixetin 3-O-β-d-Glucopyranoside from Azadirachta indica Leaves: Gastroprotective Role through Inhibition of Matrix Metalloproteinase-9 Activity in Mice” (J Nat Prod, 2017)
The source made the active and inactive calls. The rule behind the calls is not given here.

Experiments:
[1] = biological target: T1, Matrix metalloproteinase-9 (Homo sapiens, UniProt P14780); test: Inhibition of recombinant human full length MMP9 preincubated for 1 hr followed by gelatin addition measured after 18 hrs by SDS-PAGE analysis
T1 sequence (P14780 whole entry): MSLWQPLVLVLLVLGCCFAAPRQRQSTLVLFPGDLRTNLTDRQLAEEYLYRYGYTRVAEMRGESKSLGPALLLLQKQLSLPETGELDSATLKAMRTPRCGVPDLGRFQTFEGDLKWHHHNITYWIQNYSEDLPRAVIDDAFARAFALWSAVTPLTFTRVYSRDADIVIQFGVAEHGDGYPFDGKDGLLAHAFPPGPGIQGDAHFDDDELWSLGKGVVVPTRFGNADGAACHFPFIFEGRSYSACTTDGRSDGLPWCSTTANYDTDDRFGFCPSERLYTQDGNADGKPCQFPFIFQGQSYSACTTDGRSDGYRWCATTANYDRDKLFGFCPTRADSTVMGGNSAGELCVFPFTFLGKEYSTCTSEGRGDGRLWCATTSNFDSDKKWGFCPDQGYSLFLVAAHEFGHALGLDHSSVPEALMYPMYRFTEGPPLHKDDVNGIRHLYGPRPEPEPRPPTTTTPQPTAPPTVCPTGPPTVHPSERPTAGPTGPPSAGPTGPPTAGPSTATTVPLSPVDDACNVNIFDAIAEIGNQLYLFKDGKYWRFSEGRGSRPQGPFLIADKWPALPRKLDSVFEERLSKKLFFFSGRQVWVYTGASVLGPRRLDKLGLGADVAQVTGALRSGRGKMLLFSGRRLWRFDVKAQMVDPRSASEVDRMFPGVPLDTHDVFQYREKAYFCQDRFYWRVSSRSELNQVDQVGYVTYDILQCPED
Summary of the method: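 Full-length recombinant human MMP-9 (~5 μg) incubated 1 h at room temperature with 0−500 μM test agent, then run on nonreducing 8% SDS-PAGE with 1 mg/mL gelatin. Gels washed in 2.5% Triton X-100, incubated 18 h at 37 °C in 40 mM Tris-HCl pH 7.4, 200 mM NaCl, 10 mM CaCl2, Coomassie stained; lysis bands quantified by densitometry against untreated enzyme. IC50 taken from activity change versus concentration, saturation set as 100%.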

[2] = biological target: T1, Matrix metalloproteinase-9; test: Binding affinity to human full length MMP9 by CD spectral analysis
Summary of the method: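 Near-UV/visible CD spectra (240−700 nm), 1.0 mm quartz cell, under nitrogen at room temperature in aqueous buffer. Ligand held at 100 μM (from 10 mM methanol stock) while MMP-9 varied 0−333 nM. Kd at half-saturation derived from a double-reciprocal plot of Δθ against MMP-9 concentration.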

Mus musculus [3] = test: (§1) Antiulcerogenic activity in indomethacin-induced gastric ulceration Balb/c mouse model assessed as decrease in visible gastric hemorrhagic lesions in fundic stomach administered orally 30 mins prior to indomethacin challenge measured after 4 hrs; format: functional, organism-based
Mus musculus [4] = test: In vivo inhibition of MMP9 in indomethacin-induced gastric ulceration Balb/c mouse model assessed as reduction in indomethacin-induced ProMMP9 activity in gastric tissue administered orally 30 mins prior to indomethacin challenge measured after 4 hrs by gelatin zymographic method; format: functional, organism-based
Summary of the method: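 Gastric tissue from the indomethacin model (test agent orally 15 or 25 mg/kg b.w., 30 min before indomethacin, 4 h) minced at 4 °C in PBS with protease inhibitors, spun 12000g 15 min. PBS extract (70 μg protein/lane, Lowry) run on 8% SDS-PAGE with 1 mg/mL gelatin, nonreducing. Gels washed in 2.5% Triton X-100, incubated 18 h at 37 °C in 40 mM Tris-HCl pH 7.4, 0.2 M NaCl, 10 mM CaCl2, Coomassie stained, densitometry.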

[5] = biological target: T1, Matrix metalloproteinase-9; test: Residual activity of recombinant human full length MMP9 at 250 uM preincubated for 1 hr followed by gelatin addition measured after 18 hrs by SDS-PAGE analysis relative to control
Mus musculus [6] = test: Antiulcerogenic activity in indomethacin-induced gastric ulceration Balb/c mouse model assessed as restoration of intact epithelial layer in stomach at 15 to 25 mg/kg, po administered 30 mins prior to indomethacin challenge measured after 4 hrs by H and E staining based microscopic method; format: functional, organism-based
Summary of the method: (§2)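 Same indomethacin model (80 mg/kg b.w. oral, test agent 15 or 25 mg/kg b.w. oral 30 min prior, sacrifice at 4 h). Stomach pieces fixed in 4% paraformaldehyde, paraffin-embedded, ~5 μm sections H&E stained. Damage index scored blind as percentage of the gastric corpus circumference showing hemorrhage or epithelial disruption; submucosal infiltrating cells and epithelial continuity inspected microscopically.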

Mus musculus [7] = test: Toxicity in indomethacin-induced gastric ulceration Balb/c mouse model assessed as alteration in gastric tissue at 15 to 25 mg/kg, po administered 30 mins prior to indomethacin challenge measured after 4 hrs; format: organism-based; settings: in vivo
Mus musculus [8] = test: as §1, with “stomach by measuring ulcer index at 15 mg/kg, po” for “stomach”, “administered” for “administered orally”, “hrs (reference value: 35 +/- 7.5)” for “hrs”; format: functional
Mus musculus [9] = test: as §1, with “stomach by measuring ulcer index at 25 mg/kg, po” for “stomach”, “administered” for “administered orally”, “hrs (reference value: 35 +/- 7.5)” for “hrs”; format: functional
[10] = biological target: T1, Matrix metalloproteinase-9; test: Residual activity of recombinant human full length MMP9 at 125 uM preincubated for 1 hr followed by gelatin addition measured after 18 hrs by SDS-PAGE analysis relative to control
Mus musculus [11] = test: Antiulcerogenic activity in indomethacin-induced gastric ulceration Balb/c mouse model assessed as infilteration of inflammatory cells at submucosal layer at 15 to 25 mg/kg, po administered 30 mins prior to indomethacin challenge measured after 4 hrs by H and E staining based microscopic method; format: functional, organism-based; summary of the method: as §2
Mus musculus [12] = test: Antiulcerogenic activity in indomethacin-induced gastric ulceration Balb/c mouse model assessed as gastric damage index at 15 mg/kg, po administered 30 mins prior to indomethacin challenge measured after 4 hrs by H and E staining based microscopic method (reference value: 40 +/- 7); format: functional; summary of the method: as §2
Mus musculus [13] = test: Antiulcerogenic activity in indomethacin-induced gastric ulceration Balb/c mouse model assessed as gastric damage index at 25 mg/kg, po administered 30 mins prior to indomethacin challenge measured after 4 hrs by H and E staining based microscopic method (reference value: 40 +/- 7); format: functional; summary of the method: as §2
[14] = biological target: T1, Matrix metalloproteinase-9; test: Residual activity of recombinant human full length MMP9 at 60 uM preincubated for 1 hr followed by gelatin addition measured after 18 hrs by SDS-PAGE analysis relative to control
[15] = biological target: T1, Matrix metalloproteinase-9; test: Binding affinity to human full length MMP9 assessed as decrease in cotton effects of compound up to 500 uM by CD spectral analysis

## COc1ccc(-c2oc3cc(O)cc(O)c3c(=O)c2O[C@@H]2O[C@H](CO)[C@@H](O)[C@H](O)[C@H]2O)cc1O
[1]
  IC50: 50 µM
  inhibition: Dose-dependent effect
[2]
  Kd: 0.1 µM
Mus musculus [3]
  Activity: Dose-dependent effect
Mus musculus [4]
  inhibition: Dose-dependent effect
[5]
  residual activity: 40%
Mus musculus [6]
  Activity: Active
Mus musculus [7]
  Activity: Non-Toxic
Mus musculus [8]
  UI: 8
Mus musculus [9]
  UI: 5
[10]
  residual activity: 45%
Mus musculus [11]
  Activity: Active
Mus musculus [12]
  Activity_index: 10
Mus musculus [13]
  Activity_index: 5
[14]
  residual activity: 60%
[15]
  Activity: Active
